Data on 15 compounds can be found in ChEMBL document CHEMBL1129666, “Cross-linking and sequence specific alkylation of DNA BY aziridinylquinones. 1. Quinone methides” (J Med Chem, 1996).

The structures appear in SMILES notation. A value given as a limit tells only on which side of the number the result lay.

One experiment relates to K562. In words: In vitro cytotoxicity against Human Chronic Leukemia K562 cells. It counts as functional, cell-based. The procedure, abridged: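 600 cells/well exposed to compound for 2 h, growth measured by MTT with absorbance at 540 and 640 nm. Growth inhibition plotted against concentration, triplicate per concentration.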
Experiment [1] concerns Nucleic Acid. Description: Efficiency at pBR322 DNA interstand cross-linking at 10 uM. The experiment is classed as functional. As to conditions: Escherichia coli. The essentials:
(§1)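 5'-end-labelled HindIII-linearised pBR322 (~5000 cpm/sample) incubated with compound 2 h at 37 °C, pH 4, in TEA buffer with 2 mM ascorbic acid reduction. Stopped, ethanol-precipitated, denatured 90 °C 2 min in strand separation buffer, run on 0.8% agarose (Tris-acetate, 40 V, 16 h). Autoradiograph densitometry gives percent double-stranded (cross-linked) DNA per lane. Single representative experiment.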

For experiment [2], the system named is Nucleic Acid. Description: Efficiency at pBR322 DNA interstand cross-linking at 100 uM. The settings on record: Escherichia coli. The experiment is classed as functional. The essentials:
as §1

In general, IC50 refers to the midpoint of a concentration-inhibition curve. Low values mean higher potency, high ones lower potency.

Take `CC1=C(C)C(=O)C(C)=C(C)C1=O` [DUROQUINONE]: in the experiment on K562, the 50% inhibitory concentration (IC50) was greater than 50000 nM. Moreover, the Cross linking in the experiment with Nucleic Acid [1] and in the experiment with Nucleic Acid [2] was 0% throughout.

As for `O=C1C=C(N2CC2)C(=O)C=C1N1CC1`, in the experiment with K562, the IC50 was 9 nM. The Cross linking in the experiment on Nucleic Acid [1] and in the experiment with Nucleic Acid [2] was 100% each time.

Take `CC1=CC(=O)C(N2CC2)=C(C)C1=O`: the IC50 in the experiment with K562 turned out to be 1200 nM. Also, the results for the Cross linking with Nucleic Acid [1] and in the experiment with Nucleic Acid [2] were 3% and 9%, respectively.

Consider `O=C1C=C(N2CCC2)C(=O)C=C1N1CCC1`, for which, in the experiment with K562, the IC50 was greater than 40000 nM. Besides, the Cross linking in the experiment with Nucleic Acid [1] and in the experiment with Nucleic Acid [2] was 0% in each case.

For the compound `CC1=CC(=O)C=CC1=O` [Cresoquinone], the IC50 in the experiment with K562 came to 2750 nM. Further, the Cross linking in the experiment with Nucleic Acid [1] and with Nucleic Acid [2] was 0% each time.

As to `CC1=CC(=O)C(C)=C(C)C1=O`, the IC50 with K562 was 3600 nM. For the same compound, the Cross linking with Nucleic Acid [1] and in the experiment on Nucleic Acid [2] was 0% throughout.

In the experiment on K562, `NC1=CC(=O)C(N)=CC1=O` showed an IC50 greater than 25000 nM. Further, the Cross linking in the experiment on Nucleic Acid [1] and with Nucleic Acid [2] was 0% each time.

Take `CC1=C(C)C(=O)C=CC1=O`: the half-maximal inhibitory concentration (IC50) with K562 is 1400 nM. Besides, the Cross linking in the experiment with Nucleic Acid [1] and with Nucleic Acid [2] was 0% throughout.

Regarding `CC1=C(C)C(=O)C(N2CC2)=CC1=O`, 1300 nM corresponded to half-maximal inhibition with K562 (IC50). The Cross linking turned out to be 1.2% with Nucleic Acid [1] and 4.7% with Nucleic Acid [2].

`CC1=CC(=O)C(N2CC2)=CC1=O` displayed an IC50 with K562 of 100 nM. For the same compound, the Cross linking in the experiment on Nucleic Acid [1] stood at 12.2%; with Nucleic Acid [2], 81%.

As to `CCCC1=CC(=O)C(N2CC2)=CC1=O`, the midpoint of inhibition with K562, the IC50, lay at 600 nM. For the same compound, the Cross linking amounted to 2.2% in the experiment on Nucleic Acid [1] and 13.2% in the experiment on Nucleic Acid [2].

For the compound `CC1=CC(=O)C(N)=CC1=O`, the IC50 in the experiment on K562 was greater than 15000 nM. Moreover, the Cross linking in the experiment on Nucleic Acid [1] and in the experiment with Nucleic Acid [2] was 0% throughout.

Compound `CC1=CC(=O)C=C(C)C1=O` showed an IC50 with K562 of 1250 nM. The Cross linking in the experiment on Nucleic Acid [1] and with Nucleic Acid [2] was 0% each time.

`CC1=CC(=O)C(N2CCC2)=CC1=O` had an IC50 in the experiment on K562 greater than 25000 nM. For the same compound, the Cross linking in the experiment with Nucleic Acid [1] and in the experiment with Nucleic Acid [2] was 0% in each case.

`CCC1=CC(=O)C(N2CC2)=CC1=O`: the IC50 in the experiment on K562 came to 600 nM. The results for the Cross linking in the experiment on Nucleic Acid [1] and with Nucleic Acid [2] were 6.9% and 57.1%, respectively.
